Rows were chosen to be rich in hits. Some 1.3% of all compounds tested hit in one or more screens of this group.
procasp7 counter: activates human procaspase-7, counter-screen for procaspase-3 activators | P55210 | recombinant procaspase-7, Ac-DEVD-pNA absorbance 405 nm; D23A/D198A/D206A triple mutant, cannot self-cleave; scale: DMSO 0, 5 µM enzyme 100 | activation, % at 8.5 µM | hit rate 0.093% among 330,000;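 active = percent activation above the screen-wide mean plus 3 SD, cut at about 25% in these data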
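Replicates: singlicate. Assay system: Procaspase-7 triple mutant (PC-7 D3A). Signal: 405 nm absorbance of p-nitroaniline. Times: 1 h preincubation, 2 h reaction. Buffer or medium: Zinc-free HEPES pH 7.4 with 300 mM NaCl, 0.01% Triton X-100. Also added: DEVD-pNA substrate. Benchmarks: DMSO wells as 0%, DMSO with 5 µM added PC-7 as 100%.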
CHT allo act: allosteric activators of human choline transporter CHT; Q9GZV3; CHT-expressing cells, membrane potential dye, choline EC20; stronger effect = higher value; LV-AA mutant CHT in HEK293 cells; B-score at 10 µM; hit rate 0.49% among 310,000;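 active = initial fluorescence not abnormally high and integrated response B-score, plate-corrected, over 3 SD above library mean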
Target sequence (Q9GZV3 whole entry, looked up): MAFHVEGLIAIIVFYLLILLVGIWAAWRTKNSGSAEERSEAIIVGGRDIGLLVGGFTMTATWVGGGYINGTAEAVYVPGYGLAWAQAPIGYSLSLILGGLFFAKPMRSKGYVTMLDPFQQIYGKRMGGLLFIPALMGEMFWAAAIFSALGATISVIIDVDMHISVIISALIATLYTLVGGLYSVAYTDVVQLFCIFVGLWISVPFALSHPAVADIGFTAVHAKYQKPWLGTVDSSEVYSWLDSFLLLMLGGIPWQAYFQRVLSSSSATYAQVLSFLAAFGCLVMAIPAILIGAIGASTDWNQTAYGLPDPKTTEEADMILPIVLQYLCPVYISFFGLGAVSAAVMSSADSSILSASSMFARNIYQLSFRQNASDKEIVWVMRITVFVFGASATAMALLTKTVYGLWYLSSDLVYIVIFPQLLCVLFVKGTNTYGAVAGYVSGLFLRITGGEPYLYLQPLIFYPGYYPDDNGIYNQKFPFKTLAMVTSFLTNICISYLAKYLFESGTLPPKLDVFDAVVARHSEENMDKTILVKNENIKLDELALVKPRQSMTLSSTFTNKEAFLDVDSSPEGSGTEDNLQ
procasp3 activ: procaspase-3 (human) activation; hit rate 0.11% among 330,000; activation, % at 8.5 µM; recombinant procaspase-3 D3A, Ac-DEVD-pNA absorbance 405 nm; AID 463141; P42574;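 active = activation above the mean of all tested compounds plus 3 SD, cut at about 21% in these data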
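Evaluation: percent activation relative to control range; Material: Procaspase-3 D3A mutant, all three cleavage aspartates alanine; Compound: single dose, 8.5 µM nominal compound, 0.8% DMSO; Replication: one well per compound; Signal: absorbance at 405 nm, 0 and 120 min; Schedule: 1 h preincubation plus 2 h reaction at 25 °C.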
CHT block: inhibits the human high affinity choline transporter | B-score at 10 µM | CHT-expressing cells, membrane potential dye, choline response; stronger effect = lower value | hit rate 0.86% among 310,000;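 active = B-score over 3 SD under the library average, and starting fluorescence ratio not unusually high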;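 note: choline stimulus applied at its EC90 after an EC20 pre-addition; B-score computed on integrated fluorescence ratio after choline addition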
CHT inh conf: confirmation of human choline transporter CHT inhibitors; CHT-expressing cells, choline membrane potential dye; LV-to-AA substituted CHT, HEK293 cells; CHT activity remaining % of control (stronger effect = lower value), % at 10 µM; shares compounds with CHT block; hit rate 70% among 2,400; AID 493221;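 active = choline transporter activity left, mean of duplicates at 10 µM, below buffer-only control mean minus 3 SD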;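 note: depolarization triggered by choline at its EC90 following an EC20 pre-addition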
HEK293 CHT ctr: CHT inhibitor counter-screen hit in parental HEK293 cells | shares compounds with CHT block | hit rate 4% among 2,400 | membrane potential dye, choline response; active = decrease or increase beyond buffer ±3SD | membrane potential ratio readout (active if shifted either direction beyond buffer ±3SD; no single direction) at 10 µM | AID 493222;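 note: parental cells lack the transporter so any hit is non-specific; ratio is peak minus trough fluorescence over baseline after EC90 choline challenge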
Each line names hits and unclear results; the compound was inactive in the other large screens (follow-up assays come after a bar, where shown).

c1ccc(CNc2nc(N3CCN(Cc4ccccc4)CC3)nc3ccccc23)cc1	none
C=CCc1ccc(OCC(O)CO)c(OC)c1 (stereo not given)	none
C=C(C)COc1ccc(-c2[nH]ncc2-c2ccc(Br)cc2)c(O)c1	CHT block -5.47 | CHT inh conf inactive | HEK293 CHT ctr inactive
O=C(Nc1ccc(Cl)cc1)C1CCCN(C2=NS(=O)(=O)c3ccccc32)C1 (stereo not given)	none (no result: CHT allo act, CHT block)
NC(=O)CCCn1c(C(=O)c2cc(Cl)c(N)c(Cl)c2)c2ccc([N+](=O)[O-])cc2[n+]1[O-]	CHT block -8.8 | CHT inh conf 17% | HEK293 CHT ctr inactive
COc1cc(C(=O)Nc2scc(-c3ccc(C)cc3)c2C(=O)O)cc(OC)c1OC	CHT block -6.56 | CHT inh conf 56.4% | HEK293 CHT ctr inactive
CN(Cc1ccc(C(C)(C)C)cc1)C(=O)C1CSC2(C)CCC(=O)N12 (stereo not given)	none (no result: CHT allo act, CHT block)
COc1ccc(-c2cc(-c3ccccc3)nc(=O)[nH]2)cc1	none
CC(=O)Oc1ccc(C(=O)O)cc1OC(C)=O	none
CC(C)n1c(=S)[nH]c2cc(Cl)ccc21	CHT block -6.9 | CHT inh conf 52% | HEK293 CHT ctr inactive
O=C(OCC(=O)N1CCN(C(=O)COC(=O)c2ccc(O)cc2O)CC1)c1ccc(O)cc1O	none
Cc1nc2c(C)cccn2c(=O)c1NC(=O)c1cccc2ccccc12	none
COc1ccc(-n2nc3c(N4CCC(C(=O)N5CCC(C)CC5)CC4)nnc(C)c3c2C)cc1	none
Cn1c(=O)c2c(nc(SCC(=O)N3CCCCCC3)n2C)n(C)c1=O	CHT block -5.74 | CHT inh conf inactive | HEK293 CHT ctr inactive
CC(C)N(C)C(=O)c1ccc(OC2CCN(CCc3ccccc3)CC2)cc1	none
CC(=O)Nc1ccc(NC(=O)CCCSc2nc3ccccc3s2)cc1	none
CCCn1c(=N)n(CC(O)COc2cccc(C)c2)c2ccccc21 (stereo not given)	CHT block -5.3 | CHT inh conf inactive | HEK293 CHT ctr inactive
Cc1cccc(NC(=O)CN(C)S(=O)(=O)c2ccc(-c3ccc(=O)[nH]n3)s2)c1C	CHT block -6.3 | CHT inh conf inactive | HEK293 CHT ctr inactive
O=C(OCCCOc1ccc(F)cc1)c1ccc(O)cc1O	CHT block -6 | CHT inh conf 49% | HEK293 CHT ctr inactive
CCCCNC(=O)c1ccc2c(OCC)n(CCCC)nc2c1	CHT block -7.1 | CHT inh conf 57% | HEK293 CHT ctr inactive
CCc1nnc(NC(=O)c2cc(S(=O)(=O)N(CC)CC)ccc2Cl)s1	CHT block -5.9 | CHT inh conf 52% | HEK293 CHT ctr inactive
C[C@H](CO)N1C[C@H](C)[C@@H](CN(C)S(C)(=O)=O)Oc2ccc(N(C)C)cc2C1=O	none (no result: CHT allo act, CHT block)
C=CCn1c(SCC(=O)NC2CC2)nnc1C1CC1	none
CCc1nc2ccccc2c(C(=O)OCc2nc3ccccc3c(=O)[nH]2)c1C	none (no result: CHT allo act, CHT block)
C=CCN(C(=O)c1oc2c(Cl)cc(C)cc2c1C)C1CCS(=O)(=O)C1 (stereo not given)	none
CCN1CCN(C(=O)C2=CC(c3ccc(C)cc3)=NS(=O)(=O)N2C)CC1	CHT block -6.57 | CHT inh conf inactive | HEK293 CHT ctr inactive
O=c1[nH]cc(N=Cc2cc(Cl)cc(Cl)c2O)c(=O)[nH]1	CHT block -12.6 | CHT inh conf 51.4% | HEK293 CHT ctr inactive
CCSc1nnc2c(Cl)cc(Cl)cn12	none
CCCCCCCn1c(=N)n(CC(O)c2ccco2)c2ccccc21 (stereo not given)	none
CCCc1cc(NCC2CCCO2)n2c(nc3ccccc32)c1C#N (stereo not given)	CHT block -6.93 | CHT inh conf 43.2% | HEK293 CHT ctr inactive
Fc1ccc(Oc2ccnc(Cl)n2)c(Cl)c1	none
CC(=O)NCC(=O)N(Cc1ccco1)C1(C(=O)NC2CCCCC2)CCCCC1	CHT block -5.6 | CHT inh conf inactive | HEK293 CHT ctr inactive
Cc1cccc(-c2cc3nc(C)c(C)c(NCCCn4ccnc4)n3n2)c1	none
Cc1cc(NC(=O)COc2ccccc2C)ccc1NC(=O)c1cccs1	none
N=c1n(CCN2CCOCC2)c2ccccc2n1CC(O)COc1ccccc1 (stereo not given)	none
CC(NC(=S)Nc1ccc([N+](=O)[O-])cc1)c1ccncc1 (stereo not given)	none
CC(C)N(CCNC(=O)COc1ccc2oc3c(c2c1)CCCC3)C(C)C	none
Cc1ccc[n+](Cc2ccc([N+](=O)[O-])cc2)c1	none
COc1ccc(OCCSc2nnc(C)n2-c2ccccc2)cc1	CHT block -4.99 | CHT inh conf inactive | HEK293 CHT ctr inactive
O=C(CSCc1nc2ccccc2[nH]1)N1CCN(c2ccc(F)cc2)CC1	CHT block -5.01 | CHT inh conf inactive | HEK293 CHT ctr inactive
CN1CCN(C(=O)c2cnn3c(C(F)(F)F)cc(-c4cccs4)nc23)CC1	none
Cc1ccc(S(=O)(=O)N2CCCCC2C(=O)N2CCN(Cc3ccccc3)CC2)cc1 (stereo not given)	CHT block -7.9 | CHT inh conf 37% | HEK293 CHT ctr -8.6
CN(C)c1ccc(/C=N/O)cc1	none
Cc1cccc(N2C(=O)c3ccccc3C2=O)n1	none
O=C(COC(=O)c1ccco1)NC(c1ccccc1)c1ccccc1	CHT block -14 | CHT inh conf inactive | HEK293 CHT ctr inactive
C=CCSc1nsc(NC(=O)Nc2ccc(F)cc2)n1	CHT block -7.8 | CHT inh conf inactive | HEK293 CHT ctr inactive
CCn1c(=N)n(CC(O)COc2cccc(C)c2)c2ccccc21 (stereo not given)	none
CCCn1c2ccccc2c2cnn(CC(=O)OC)c(=O)c21	CHT block -5.8 | CHT inh conf 24% | HEK293 CHT ctr inactive
O=C(C1CCCN(c2ncnc3c2nc2n3CCCCC2)C1)N1CCN(c2ccc(Cl)cc2)CC1 (stereo not given)	CHT block -7.8 | CHT inh conf 40% | HEK293 CHT ctr inactive
O=C(Nc1cc(S(=O)(=O)N2CCCCC2)ccc1O)c1ccccc1NS(=O)(=O)c1ccc(F)c(F)c1	CHT block -9.4 | CHT inh conf 28% | HEK293 CHT ctr inactive
O=C(NC1CCCCCC1)C1c2ccccc2C(=O)N1Cc1ccco1 (stereo not given)	CHT block -5.66 | CHT inh conf inactive | HEK293 CHT ctr -8.35

Screens: PubChem, several laboratories
